Active and inactive are the calls of the source. No cut-off for these calls is given here.
Tests used:
[1] = species on record: Homo sapiens; assay: Antiapoptotic activity against HREC at 10 ug/ml after 48 hrs by MTT assay; type: functional
[2] = species on record: Homo sapiens; assay: Antiapoptotic activity against VEGF-treated HREC assessed as enhancement of occludin integrity at 1 to 10 ug/ml incubated for 60 mins prior to 20 ng/ml VEGF challenge measured after 60 mins by ZO-1 staining-based microscopy; type: functional
[3] = species on record: Homo sapiens; assay: Antiapoptotic activity against VEGF-treated HREC assessed as enhancement of occludin integrity at 10 ug/ml incubated for 60 mins prior to 50 ng/ml VEGF challenge measured after 60 mins by ZO-1 staining-based microscopy; type: functional
[4] = species on record: Homo sapiens; assay: Antiapoptotic activity against VEGF-treated HREC assessed as enhancement of occludin integrity at 10 ug/ml incubated for 60 mins prior to VEGF challenge measured after 60 mins by immunofluorescence microscopy; type: functional
[5] = species on record: Homo sapiens; assay: Antiapoptotic activity against HREC assessed as stabilization of cortical actin ring by measuring reduction of VEGF-induced actin stress fibre formation at 10 ug/ml incubated for 60 mins prior to VEGF challenge measured after 60 mins by immunofluorescence microscopy; type: functional
[6] = species on record: Homo sapiens; assay: Antiapoptotic activity against HREC assessed as reduction in VEGF-induced actin stress fibre formation at 10 to 20 ug/ml incubated for 60 mins prior to VEGF challenge measured after 60 mins by immunofluorescence microscopy; type: functional
[7] = species on record: Homo sapiens; assay: Antiapoptotic activity against HREC after 48 hrs by MTT assay; type: functional
How it was run: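 Serum-deprived human retinal endothelial cells (passages 2–7, grown on gelatin-coated dishes in EBM-2/EGM-2 with 20% FBS) exposed to analogs for 48 h; viability read by MTT colorimetric assay. Single-point screen at 10 mg/mL; dose-response over […]. Controls were medium alone (0 h) and DMSO vehicle.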

[8] = system: Mus musculus; assay: Inhibition of VEGF-induced retinal vascular leakage in C57BL/6 mouse diabetic retinopathy model at 10 ug/ml, […] after 24 hrs by FITC-dextran staining-based fluorescein angiography; type: functional, organism-based
How it was run: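 Eight-week-old C57BL/6 mice received an intravitreal injection of VEGF (50 ng) with or without analog ([…]) in one eye, and DMSO vehicle (same total volume, […]) in the contralateral eye. After 24 h, 40-kDa FITC-dextran (3 mg) was injected into the left ventricle and circulated 5 min. Eyes were fixed in 4% PFA and retinas flat-mounted for fluorescence microscopy.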

[9] = system: Mus musculus; assay: Inhibition of retinal vascular leakage in C57BL/6 mouse diabetic retinopathy model assessed as restoration of reduced occludin expression at 10 ug/ml, […] after 24 hrs by Western blotting analysis; type: functional, organism-based
[10] = system: Mus musculus; assay: Inhibition of retinal vascular leakage in C57BL/6 mouse diabetic retinopathy model at 10 ug/ml, […] after 24 hrs by FITC-dextran staining-based fluorescein angiography; type: functional, organism-based
How it was run: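 Diabetes induced in C57BL/6 mice with streptozotocin 90 mg/kg i.p. in citrate buffer pH 4.5, daily for 4 days; mice with glucose >300 mg/dl 3 days later were used. Analog ([…]) given intravitreally to one eye, DMSO to the other; n=5/group. At 24 h, leakage assessed by FITC-dextran angiography and Evans blue extraction (620 nm) normalized to retinal weight, blood dye and circulation time.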

| SMILES | Activity [1] | further results |
| --- | --- | --- |
| CC(=O)OC[C@H]1OC(O[C@H]2CC[C@@]3(C)C(=CC[C@H]4[C@@H]5CC[C@H](/C(C)=N/OCCC(C)C)[C@@]5(C)CC[C@@H]43)C2)C=C[C@@H]1OC(C)=O (stereo partly specified) | Active | – |
| CC(=O)OCC1OC(O[C@H]2CC[C@@]3(C)C(=CC[C@H]4[C@@H]5CC[C@H](/C(C)=N/OC(C)C)[C@@]5(C)CC[C@@H]43)C2)C=C[C@@H]1OC(C)=O (single isomer, unassigned) | Active | – |
| CC(=O)OC[C@H]1OC(O[C@H]2CC[C@@]3(C)C(=CC[C@H]4[C@@H]5CC[C@H]([C@H](C)CCCC(C)C)[C@@]5(C)CC[C@@H]43)C2)C=C[C@@H]1OC(C)=O (stereo partly specified) | Active | Activity [2]: Active; Activity [3]: Active; Activity [4]: Active; Activity [5]: Active |
| CC(=O)OC[C@H]1OC(O[C@H]2CC[C@@]3(C)C(=CC[C@H]4[C@@H]5CC[C@H]([C@@](C)(O)CCCC(C)C)[C@@]5(C)CC[C@@H]43)C2)C=C[C@@H]1OC(C)=O (stereo partly specified) | – | Activity [6]: Active |
| CC(=O)OC[C@H]1OC(O[C@H]2CC[C@@]3(C)C(=CC[C@H]4[C@@H]5CC[C@H](/C(C)=N/OCC(C)C)[C@@]5(C)CC[C@@H]43)C2)C=C[C@@H]1OC(C)=O (stereo partly specified) | Active | – |
| CC(=O)OC[C@H]1OC(O[C@H]2CC[C@@]3(C)C(=CC[C@H]4[C@@H]5CC[C@H](/C(C)=N/OCc6ccccc6)[C@@]5(C)CC[C@@H]43)C2)C=C[C@@H]1OC(C)=O (stereo partly specified) | Active | Activity [7]: Dose-dependent effect; Activity [4]: Active; Activity [5]: Active |
| CC(=O)OC[C@H]1OC(O[C@H]2CC[C@@]3(C)C(=CC[C@H]4[C@@H]5CC[C@H](/C(C)=C/CCC(C)C)[C@@]5(C)CC[C@@H]43)C2)C=C[C@@H]1OC(C)=O (stereo partly specified) | Active | Activity [6]: Active |
| CC(=O)OC[C@H]1OC(O[C@H]2CC[C@@]3(C)C(=CC[C@H]4[C@@H]5CC[C@H](/C(C)=N/OC6CCCC6)[C@@]5(C)CC[C@@H]43)C2)C=C[C@@H]1OC(C)=O (stereo partly specified) | Active | inhibition [8]: Active; inhibition [9]: Active; Activity [2]: Active; Activity [3]: Active; Activity [7]: Dose-dependent effect; inhibition [10]: Active; Activity [4]: Active; Activity [5]: Active |
| C/C(=C\CCC(C)C)[C@H]1CC[C@H]2[C@@H]3CC=C4C[C@@H](OC5CCCCO5)CC[C@]4(C)[C@H]3CC[C@]12C (stereo partly specified) | Active | – |
| CC(=O)OC[C@H]1OC(O[C@H]2CC[C@@]3(C)C(=CC[C@H]4[C@@H]5CC[C@H](/C(C)=N/OCc6cccnc6)[C@@]5(C)CC[C@@H]43)C2)C=C[C@@H]1OC(C)=O (stereo partly specified) | inactive | – |
| CC(=O)OC[C@H]1OC(O[C@H]2CC[C@@]3(C)C(=CC[C@H]4[C@@H]5CC[C@H](/C(C)=N/OC6C=CCCC6)[C@@]5(C)CC[C@@H]43)C2)C=C[C@@H]1OC(C)=O (stereo partly specified) | Active | Activity [7]: Dose-dependent effect; Activity [4]: Active; Activity [5]: Active |
| C=CCO/N=C(\C)[C@H]1CC[C@H]2[C@@H]3CC=C4C[C@@H](OC5C=C[C@H](OC(C)=O)C(COC(C)=O)O5)CC[C@]4(C)[C@H]3CC[C@]12C (single isomer, unassigned) | Active | – |
| C=C(CCC=C(C)C)[C@H]1CC[C@]2(C)[C@@H]1[C@H](O)C[C@@H]1[C@@]3(C)CC[C@H](O[C@@H]4O[C@H](CO)[C@@H](O)[C@H](O)[C@H]4O[C@@H]4O[C@H](CO)[C@@H](O)[C@H](O)[C@H]4O)C(C)(C)[C@@H]3CC[C@]12C | Active | – |
| CC(C)=CCC[C@](C)(O)[C@H]1CC[C@]2(C)[C@@H]1[C@H](O)C[C@@H]1[C@@]3(C)CC[C@H](O[C@@H]4O[C@H](CO)[C@@H](O)[C@H](O)[C@H]4O[C@@H]4O[C@H](CO)[C@@H](O)[C@H](O)[C@H]4O)C(C)(C)[C@@H]3CC[C@]12C | Active | – |
| CCCCCO/N=C(\C)[C@H]1CC[C@H]2[C@@H]3CC=C4C[C@@H](OC5C=C[C@H](OC(C)=O)C(COC(C)=O)O5)CC[C@]4(C)[C@H]3CC[C@]12C (single isomer, unassigned) | Active | – |
| C#CCO/N=C(\C)[C@H]1CC[C@H]2[C@@H]3CC=C4C[C@@H](OC5C=C[C@H](OC(C)=O)[C@@H](COC(C)=O)O5)CC[C@]4(C)[C@H]3CC[C@]12C (stereo partly specified) | Active | – |
| CO/N=C(\C)[C@H]1CC[C@H]2[C@@H]3CC=C4C[C@@H](OC5C=C[C@H](OC(C)=O)C(COC(C)=O)O5)CC[C@]4(C)[C@H]3CC[C@]12C (single isomer, unassigned) | Active | – |
| CC(=O)OC[C@H]1OC(O[C@H]2CC[C@@]3(C)C(=CC[C@H]4[C@@H]5CC[C@H](/C(C)=N/O)[C@@]5(C)CC[C@@H]43)C2)C=C[C@@H]1OC(C)=O (stereo partly specified) | Active | – |
| CC(=O)OC[C@H]1OC(O[C@H]2CC[C@@]3(C)C(=CC[C@H]4[C@@H]5CC[C@H](/C(C)=N/OCC=C(C)C)[C@@]5(C)CC[C@@H]43)C2)C=C[C@@H]1OC(C)=O (stereo partly specified) | Active | – |
| CCCCO/N=C(\C)[C@H]1CC[C@H]2[C@@H]3CC=C4C[C@@H](OC5C=C[C@H](OC(C)=O)C(COC(C)=O)O5)CC[C@]4(C)[C@H]3CC[C@]12C (single isomer, unassigned) | Active | – |
| CC(=O)OCC1OC(O[C@H]2CC[C@@]3(C)C(=CC[C@H]4[C@@H]5CC[C@H](/C(C)=N/OC6CCCCC6)[C@@]5(C)CC[C@@H]43)C2)C=C[C@@H]1OC(C)=O (single isomer, unassigned) | Active | – |
| CCO/N=C(\C)[C@H]1CC[C@H]2[C@@H]3CC=C4C[C@@H](OC5C=C[C@H](OC(C)=O)C(COC(C)=O)O5)CC[C@]4(C)[C@H]3CC[C@]12C (single isomer, unassigned) | Active | – |

Reference: ChEMBL document CHEMBL3124765, “Glucal-conjugated sterols as novel vascular leakage blocker: structure-activity relationship focusing on the C17-side chain” (Eur J Med Chem, 2014)
